As usually defined, the pKi is the Ki on a negative log10 scale, so that one unit is a factor of ten. What is called logP is a log measure of how a compound divides between an organic and an aqueous phase.

pKi: −log10 of the molar value. Activity calls are given as the source filed them. The calls are words filed in the database; no cut-off is given here.

Experimental findings from ChEMBL document CHEMBL3232800, “Polyfluorinated bis-styrylbenzenes as amyloid-β plaque binding ligands” (Bioorg Med Chem, 2014) are described below.

In data set [1] the target is T1, Amyloid-beta precursor protein (Homo sapiens, UniProt P05067). The data set is described as follows: Binding affinity to beta-amyloid plaque in Alzheimer's disease patient brain at 10 uM by fluorescence microscopic analysis. The procedure, abridged: (§1)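 Sections were stained for 10 min in darkness with compound diluted from 3 mM DMSO stocks to 1, 10 or 100 µM in 2:3 PBS/ethanol and sonicated 15 min. Tissue was paraffin sections of Braak IV human AD medial temporal cortex (8 µm), 14-month APP/PS1 mouse brain and age-matched controls. Sections were rinsed, then 0.1% NaOH in 80% ethanol for 2 min. Read by slide-scanner fluorescence with a DAPI cube (Ex 365, Em 445/50 nm) at constant settings; assessment was qualitative.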

Data set [2] deals with T1, Amyloid-beta precursor protein. As to the kind of experiment: Binding affinity to beta-amyloid plaque in APP/PS1 transgenic mouse brain at 1 uM by fluorescence microscopic analysis. In kind it is tissue-based. The procedure, abridged:
as §1

Data set [3] has the same target. As to the kind of experiment: Binding affinity to beta-amyloid plaque in Alzheimer's disease patient brain at 100 uM by fluorescence microscopic analysis. The procedure, abridged: as §1
The target is the same in data set [4]. The data set is described as follows: Displacement of [3H]chrysamine G from fibrillar amyloid beta (1 to 40) (unknown origin) after 1 hr by liquid scintillation spectrophotometric analysis. The procedure, abridged: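 Competition binding was run at room temperature in 1 ml of 150 mM Tris-HCl, 20% ethanol, pH 7.0. Test compound ranged 30 µM to 30 pM (from 3 mM DMSO stocks, sonicated) against 5 nM [3H]chrysamine G and 50 nM synthetic Aβ1-40 fibrils. Nonspecific binding was taken with 1 µM Methoxy-X04.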

Data set [5] is described as follows: Partition coefficient, log P of the compound in methanol-water mixture by HPLC analysis. In kind it is physicochemical. The procedure, abridged:
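Eluent A was 0.02 M Na2HPO4 phosphate buffer, pH 7.0, and eluent B was 0.25% octanol in methanol. Samples came from 0.5 mg/ml methanol stocks. Values above 7 are not reliably measured.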

The test system of data set [6] is Mus musculus. The data set is described as follows: Binding affinity to beta-amyloid plaque in APP/PS1 transgenic mouse brain at 30 umol/kg, iv after 1 day by fluorescence microscopic analysis. In kind it is functional, organism-based. An outline of the steps:
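APP/PS1 mice aged 12–14 months, with age-matched wildtype (n = 2 per compound), got an iv dose of 30 µmol/kg from a 0.05 M solution in 1:1 DMSO/Cremophor diluted with PBS to 200 µl. After one day they were perfused with 4% PFA and brains cryoprotected in sucrose/PFA. Brains were cut into 30 µm cryosections and imaged by the same fluorescence slide-scanner set-up.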

The target in data set [7] is T1, Amyloid-beta precursor protein. As to the kind of experiment: Binding affinity to fibrillar amyloid beta (1 to 40) (unknown origin) assessed as fluorescence intensity relative to Methoxy-X04.
The target is the same in data set [8]. The data set is described as follows: Binding affinity to fibrillar amyloid beta (1 to 40) (unknown origin) assessed as fluorescence intensity relative to control.
The target is the same in data set [9]. As to the kind of experiment: Binding affinity to beta-amyloid plaque in APP/PS1 transgenic mouse brain at 100 uM by fluorescence microscopic analysis. Format: tissue-based. The procedure, abridged:
as §1

For data set [10] the target is unchanged. The data set is described as follows: Binding affinity to fibrillar amyloid beta (1 to 40) (unknown origin) at 1.92 mM by [19F]-NMR spectrometric analysis.
The test system of data set [11] is Mus musculus. As to the kind of experiment: Binding affinity to beta-amyloid plaque in APP/PS1 transgenic mouse brain at 30 umol/kg, iv after 24 hrs by [19F]-NMR spectrometric analysis. In kind it is functional, organism-based.
The target of data set [12] is T1, Amyloid-beta precursor protein. The data set is described as follows: Binding affinity to beta-amyloid plaque in APP/PS1 transgenic mouse brain homogenate at 1.92 mM by [19F]-NMR spectrometric analysis. Format: tissue-based.
Setting [13] is: methanol-water mixture, read-out: logP.

T1 sequence (P05067 whole entry): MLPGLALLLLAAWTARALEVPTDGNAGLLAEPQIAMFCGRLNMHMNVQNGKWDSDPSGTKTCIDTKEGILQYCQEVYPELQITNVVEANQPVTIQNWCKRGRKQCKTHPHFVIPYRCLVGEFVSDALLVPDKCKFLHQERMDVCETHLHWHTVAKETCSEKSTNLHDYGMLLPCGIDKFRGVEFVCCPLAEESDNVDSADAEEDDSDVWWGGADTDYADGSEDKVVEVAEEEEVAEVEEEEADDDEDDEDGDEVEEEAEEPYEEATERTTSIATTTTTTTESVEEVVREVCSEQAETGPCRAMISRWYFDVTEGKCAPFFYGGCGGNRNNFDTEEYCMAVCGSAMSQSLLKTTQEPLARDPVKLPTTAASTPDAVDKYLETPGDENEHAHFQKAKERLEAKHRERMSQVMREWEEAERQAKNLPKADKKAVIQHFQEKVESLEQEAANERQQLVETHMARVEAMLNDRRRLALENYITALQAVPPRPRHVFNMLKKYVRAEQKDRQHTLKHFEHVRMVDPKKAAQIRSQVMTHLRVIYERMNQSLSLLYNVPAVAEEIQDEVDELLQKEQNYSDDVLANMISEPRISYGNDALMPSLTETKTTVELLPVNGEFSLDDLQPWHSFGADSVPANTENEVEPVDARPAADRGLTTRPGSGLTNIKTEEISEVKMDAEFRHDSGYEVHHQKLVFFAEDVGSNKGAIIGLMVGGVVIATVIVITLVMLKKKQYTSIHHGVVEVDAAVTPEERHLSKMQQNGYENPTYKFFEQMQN

Turning to `COc1cc(/C=C/c2ccc(O)cc2)ccc1/C=C/c1ccc(O)cc1`, the result in data set [1], in data set [2], in data set [3], in data set [6] and in [9] was Active. The same compound showed a pKi in data set [4] of 7.62. Moreover, the logP in data set [5] (octanol/water) worked out at 4.84. In data set [7], the RFU was found to be 100. For the same compound, the fold change (FC) in data set [8] came out at 9.8.
With `COc1cc(/C=C/c2ccc(CO)cc2)ccc1/C=C/c1ccc(CO)cc1`, the outcome in [1], in data set [2], in data set [3], in data set [6] and in data set [9] was Active. The logP in data set [5] (setting [13]) turned out to be 4.99. In addition, the RFU in [7] stood at 26. Also, the fold change (FC) in [8] is 4.1.
Turning to `COc1cc(/C=C/c2ccc(OC(F)(F)F)cc2)ccc1/C=C/c1ccc(OC(F)(F)F)cc1`, the outcome in [1], in [2], in [3], in data set [6] and in data set [9] was Active. In addition, the logP in data set [5] (setting [13]) was over 7. Further, the RFU in data set [7] amounted to 3. For the same compound, in data set [8], the fold change (FC) was under 1.
Take `COc1cc(/C=C/c2ccc(C(F)(F)C(F)F)cc2)ccc1/C=C/c1ccc(C(F)(F)C(F)F)cc1`: the outcome in data set [1], in data set [2], in data set [3], in data set [6] and in data set [9] was Active. Moreover, the lipophilicity (logP) in data set [5] (setting [13]) was over 7. Further, the RFU in data set [7] is 1. Further, the fold change (FC) in data set [8] was under 1.
On to `Oc1ccc(/C=C/c2ccc(/C=C/c3ccc(O)cc3)c(OC(C(F)(F)F)(C(F)(F)F)C(F)(F)F)c2)cc1`, for which the outcome in data set [1], in [2], in data set [3], in data set [6], in [12] and in data set [9] was Active. The result in [10] and in data set [11] was inactive. In [4], this compound gave a negative-log Ki (pKi) of 7.07. In data set [5] (setting [13]), the logP was over 7. Also, in data set [7], the RFU was 38. In data set [8], the fold change (FC) is 17.8.
For `COc1cc(/C=C/c2ccc(O)cc2)c(OC)cc1/C=C/c1ccc(O)cc1`, the outcome in data set [1], in data set [2] and in [6] was inactive. Further, in [5] (setting [13]), the logP stood at 5.
For the compound `Oc1ccc(/C=C/c2ccc(/C=C/c3ccc(O)cc3)c(OCC(F)(F)F)c2)cc1`, the outcome in data set [1] was inactive. Besides, the outcome in [2], in [3], in [6] and in [9] was Active. In addition, the pKi in [4] was 7.41. Also, in [5] (setting [13]), the logP is 5.25. In addition, the RFU in data set [7] came out at 7. The fold change (FC) in [8] was found to be 4.1.
Consider `Oc1ccc(/C=C/c2ccc(/C=C/c3ccc(O)cc3)c(C(F)(F)F)c2)cc1`, for which the result in data set [1] was inactive. Also, the outcome in data set [2], in data set [3], in data set [6] and in data set [9] was Active. Besides, in data set [4], the pKi was 6.61. The logP in data set [5] (setting [13]) is 5.64. Further, the RFU in [7] is 19. The fold change (FC) in [8] is 10.7.
For the compound `COc1cc(/C=C/c2ccc(C(F)(F)F)cc2)ccc1/C=C/c1ccc(C(F)(F)F)cc1`, the result in data set [1], in data set [2], in data set [3], in data set [6] and in data set [9] was Active. For the same compound, in data set [5] (setting [13]), the logP was over 7. In addition, the RFU in data set [7] turned out to be 1. The fold change (FC) in data set [8] is under 1.
Regarding `Oc1ccc(/C=C/c2ccc(/C=C/c3ccc(O)cc3)c(OCCCC(F)(F)F)c2)cc1`, the result in data set [1] and in [2] was inactive. In data set [4], this compound gave a pKi of 7.25. Also, in data set [5] (setting [13]), the logP worked out at 5.79. For the same compound, the result in data set [6] was Active. Moreover, the RFU in data set [7] was determined as 2. Also, the fold change (FC) in [8] came to 4.3.
In the case of `Oc1cc(/C=C/c2ccc(C(F)(F)C(F)F)cc2)ccc1/C=C/c1ccc(C(F)(F)C(F)F)cc1`, the result in data set [1], in [2], in data set [3], in data set [6] and in [9] was Active. The logP in [5] (setting [13]) was over 7.
As for `COc1cc(/C=C/c2ccc(OC)c(C(F)(F)F)c2)ccc1/C=C/c1ccc(OC)c(C(F)(F)F)c1`, the result in data set [1] and in data set [6] was inactive. Besides, the result in data set [2], in [3] and in data set [9] was Active. Moreover, in [5] (setting [13]), the logP is over 7. Besides, the RFU in [7] came to 4. In addition, in [8], the fold change (FC) was under 1.
With `Oc1cc(/C=C/c2ccc(OC(F)(F)F)cc2)ccc1/C=C/c1ccc(OC(F)(F)F)cc1`, the outcome in [1], in [2], in data set [3], in data set [6] and in data set [9] was Active. Also, the logP in data set [5] (setting [13]) is over 7. In addition, the RFU in data set [7] stood at 13. Moreover, in data set [8], the fold change (FC) turned out to be 7.4.
For the compound `Oc1cc(/C=C/c2ccc(C(F)(F)F)cc2)ccc1/C=C/c1ccc(C(F)(F)F)cc1`, the result in data set [1], in data set [2], in data set [3], in [6] and in data set [9] was Active. In data set [5] (setting [13]), the logP was determined as 6.18. In addition, the RFU in data set [7] stood at 2. Besides, the fold change (FC) in data set [8] worked out at 3.6.
